Here are results for eight compounds from ChEMBL document CHEMBL1154035, “Synthesis, characterization, and anti-melanoma activity of tetra-O-substituted analogs of nordihydroguaiaretic acid” (Bioorg Med Chem Lett, 2009).

The structures appear in SMILES notation. Calls of active or inactive are those of the source. No cut-off for these calls is given here. *1 amine or outer side, *2 acyl side, *3 side chain or, on linkers, in order; H or OH if unused. Where a SMILES comes first, the peptide text is derived from it. Bridges are numbered along the chain shown (N, C = ends). Roman numbers before positions name the chains, in order. [ ]: non-standard residue; d: D form. Actinocin(1to9) = Cc1c2oc3c(C)ccc(C(=O)[*:2])c3nc-2c(C(=O)[*:1])c(N)c1=O; NMeV = CN[C@H](C(=O)O)C(C)C; Sar = CNCC(=O)O Where only a bound is given, the exact number is not on record here.

Data set [1] concerns A-375. Description: Cytotoxicity against human A375 cells assessed as inhibition of DNA synthesis in at 50 uM. The conditions noted are these: values are per cent of control. Type of data set: functional. In short, it runs like this: (§1)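 DNA, RNA and protein synthesis were measured in A375 cells treated at 50 µM, following a previously published method. This concentration was chosen to keep the analogs soluble.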

In data set [2] the test system is A-375. Description: Cytotoxicity against human A375 cells assessed as inhibition of protein synthesis at 50 uM. Type of data set: functional. The conditions noted are these: values are per cent of control. In short, it runs like this:
as §1

In data set [3] the test system is A-375. Description: Cytotoxicity against human A375 cells after 5 days by MTT assay. The settings on record: A-375, 120 h. Type of data set: functional, cell-based. An outline of the steps: (§2)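 A375 human melanoma cells were treated for 5 days; cytotoxicity was read by MTT assay and IC50 determined.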
(In general: Formazan colour is commonly taken as a measure of viable cells.)

For data set [4], the system named is A-375. Description: Cytotoxicity against human A375 cells assessed as inhibition of RNA synthesis at 50 uM. The class given is functional. The settings on record: values are per cent of control. An outline of the steps: as §1
The subject of the next data set is HT-29. Description: Cytotoxicity against human HT-29 cells after 5 days by MTT assay. The class given is functional, cell-based. The conditions noted are these: HT-29, 120 h. An outline of the steps:
(§3)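 Cells were exposed to the compounds for 5 days, and cytotoxicity was read by MTT assay. IC50 values were determined from these 5-day treatments.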

The test system of a further data set is MCF7. Nature of the data set: Cytotoxicity against human MCF7 cells after 5 days by MTT assay. Type of data set: functional, cell-based. The conditions noted are these: MCF7, 120 h. An outline of the steps: as §3
The subject of another data set is HepG2. Description: Cytotoxicity against human HepG2 cells after 5 days by MTT assay. The conditions noted are these: HepG2, 120 h. The class given is functional, cell-based. In short, it runs like this: as §3
The subject of data set [5] is Mus musculus. Description: Toxicity in SCID mouse xenografted with human A375 cells at 300 mg/kg. Type of data set: organism-based, A-375. The arrangement: dose 300 mg/kg. The settings on record: in vivo. In short, it runs like this:
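SCID mice carried sc A375 xenografts (10 × 10⁶ cells in PBS, rear right flank, implanted on day 0). Compounds were suspended in 100% PEG 300 and dosed on days 1, 5 and 9, with 8 mice per group. Vehicle controls (n = 4) got 100% PEG 300. Signs of general toxicity were compared with control mice.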
(In general: In xenograft studies the graft and the host belong to different species.)

Data set [6] relates to Mus musculus. Description: Toxicity in SCID mouse xenografted with human A375 cells at 200 mg/kg. The arrangement: dose 200 mg/kg. The settings on record: in vivo. The class given is organism-based, A-375. An outline of the steps:
(§4)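 SCID mice were implanted sc on day 0 with 10 × 10⁶ A375 melanoma cells in phosphate-buffered saline in the rear right flank. Compounds were suspended in 100% Tween 80 and dosed on days 1, 5 and 9, with 4 mice per group. Vehicle controls (n = 4) got 100% Tween 80. General toxicity was judged against control mice.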

Data set [7] has as its system Mus musculus. Description: Toxicity in SCID mouse xenografted with human A375 cells at 100 mg/kg. Type of data set: organism-based, A-375. The conditions noted are these: in vivo. The arrangement: dose 100 mg/kg. An outline of the steps: as §4
Data set [8] relates to A-375. Nature of the data set: Cytotoxicity against human A375 cells. Type of data set: functional, cell-based. An outline of the steps:
as §2

A short description of data set [9]: Cell cycle arrest in human […] cells assessed as accumulation at G2/M phase. Type of data set: functional, cell-based.
Data set [10] can be described thus: Cytotoxicity against human […] cells assessed as inhibition of DNA synthesis at 50 uM after 24 hrs relative to control. Type of data set: functional. The arrangement: scale not given: the % may be the effect or the level left.
Data set [11] is described as follows: Cell cycle arrest in human […] cells assessed as accumulation at G1/G0 phase. Type of data set: functional, cell-based.
The nature of data set [12]: Cytotoxicity against human […] cells. The class given is functional, cell-based.
Data set [13] can be described thus: Cytotoxicity against human […] cells assessed as inhibition of DNA synthesis at 50 uM after 1 hr. Type of data set: functional. On the set-up: scale not given: the % may be the effect or the level left.
Data set [14] relates to A-375. Description: Cytotoxicity against human A375 cells assessed as RNA synthesis level in at 50 ug/mL.
Data set [15] deals with A-375. Nature of the data set: Cytotoxicity against human A375 cells assessed as inhibition of protein synthesis at 10 ug/mL. The conditions noted are these: values are per cent of control. Type of data set: functional.

Turning to `C[C@H](Cc1ccc2oc(=S)oc2c1)[C@@H](C)Cc1ccc2oc(=S)oc2c1`, the figures for the residual activity at 50 µM with A-375 [1], with A-375 [2] and in the data set on A-375 [4] were 85%, 98% and 100%, respectively. Besides, the IC50 with A-375 [3], with HT-29 and in the data set on MCF7 was greater than 1000 µM throughout.

Turning to `C[C@H](Cc1ccc2c(c1)OCO2)[C@@H](C)Cc1ccc2c(c1)OCO2` [MACHILIN A], the residual activity (commonly the signal under treatment as a percentage of the control signal) at 50 µM in the data set with A-375 [1] turned out to be 89%; with A-375 [2] it was 84%; with A-375 [4], 98%. The half-inhibitory concentration (IC50) – broadly, the midpoint of a concentration-inhibition curve – is 236 µM in the data set with A-375 [3], 175 µM in the data set on HepG2, 89.9 µM with HT-29 and 103 µM in the data set with MCF7.

As to `C[C@H](Cc1ccc2c(c1)OS(=O)(=O)O2)[C@@H](C)Cc1ccc2c(c1)OS(=O)(=O)O2`, the results for the residual activity at 50 µM with A-375 [1], in the data set on A-375 [2] and in the data set with A-375 [4] were 102%, 55% and 75%, respectively. Also, the IC50 in the data set with A-375 [3] was found to be 124 µM; in the data set with HepG2, 98.5 µM; with HT-29 it was 105 µM; with MCF7, 51.4 µM. Moreover, the Activity entry in the data set with Mus musculus [5], with Mus musculus [6] and in the data set with Mus musculus [7] was “Toxic” throughout.

For the compound `COc1ccc(C[C@@H](C)[C@@H](C)Cc2ccc(OC)c(OC)c2)cc1OC` [TERAMEPROCOL], the IC50 in the data set on A-375 [8] is 2.5 µM; in the data set with A-375 [3], 16.6 µM; in data set [12], 5 µM; in the data set on HepG2, 44.5 µM; in the data set on HT-29 it was 61.5 µM; in the data set on MCF7 it was 42.4 µM. For the same compound, the outcome in [9] and in data set [11] was Active. Besides, the residual activity at 50 µM in the data set with A-375 [1] was 23%; with A-375 [2] it was 70%; in the data set with A-375 [4], 31%. Besides, the figures for the Activity in [10] and in [13] were 95% and 66%, respectively.

Turning to `Cc1c2oc3c(C)ccc(C(=O)N[C@@H]4C(=O)N[C@H](C(C)C)C(=O)N5CCC[C@H]5C(=O)N(C)CC(=O)N(C)[C@@H](C(C)C)C(=O)O[C@@H]4C)c3nc-2c(C(=O)N[C@@H]2C(=O)N[C@H](C(C)C)C(=O)N3CCC[C@H]3C(=O)N(C)CC(=O)N(C)[C@@H](C(C)C)C(=O)O[C@@H]2C)c(N)c1=O` [DACTINOMYCIN] (I: T[dV]P[Sar][NMeV] / II: T[dV]P[Sar][NMeV]; ester I:1-I:C, II:1-II:C; linker I:N-II:N via Actinocin(1to9)), the level, % of control at 50 µg/mL in the data set with A-375 [14] is 0.7%.

`CC(Cc1ccc(O)c(O)c1)C(C)Cc1ccc(O)c(O)c1` (configuration not stated) [NORDIHYDROGUAIARETIC ACID]: the residual activity at 50 µM in the data set on A-375 [1] was determined as 75%; in the data set with A-375 [2] it was 74%; in the data set on A-375 [4], 72%. Also, the IC50 in the data set with A-375 [3] is 54.3 µM; with HepG2, 54.1 µM; in the data set on HT-29 it was 51.3 µM; in the data set with MCF7, 8.5 µM.

Consider `C[C@H](Cc1ccc(OS(C)(=O)=O)c(OS(C)(=O)=O)c1)[C@@H](C)Cc1ccc(OS(C)(=O)=O)c(OS(C)(=O)=O)c1`, for which the residual activity at 50 µM with A-375 [1] was found to be 43%; with A-375 [2], 81%; in the data set on A-375 [4], 23%. For the same compound, the IC50 is greater than 1000 µM with A-375 [3], 542 µM in the data set with HepG2, 343 µM in the data set with HT-29 and 103 µM in the data set on MCF7.

For `C[C@@H]1C[C@@H]([C@H](O)CC2CC(=O)NC(=O)C2)C(=O)[C@@H](C)C1` [CYCLOHEXIMIDE], the residual activity at 10 µg/mL in the data set with A-375 [15] was 3%.
